# ChEMBL document CHEMBL1770063, “Synthesis and cytotoxic activity of benzo[a]acronycine and benzo[b]acronycine substituted on the A ring” (Eur J Med Chem, 2011)
# Key:
# [1] = Cytotoxicity against human KB-3-1 cells after 96 hrs by MTA assay; type: functional, cell-based; conditions: KB 3-1, 96 h
# Summary of the method: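 KB-3-1 cells grown in DMEM with 10% fetal calf serum, 2 mM L-glutamine, penicillin/streptomycin, 10 mM HEPES (pH 7.4). Exposed to nine serial drug dilutions in triplicate for 96 h (four doubling times); microculture tetrazolium read-out. IC50 is the concentration reducing optical density by 50% relative to untreated controls.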
# L1210 = assay: Cytotoxicity against mouse L1210 cells after 48 hrs by MTA assay; type: functional, cell-based; conditions: L1210, 48 h
# Summary of the method: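 L1210 cells maintained in RPMI 1640 plus 10% fetal calf serum, 2 mM L-glutamine, penicillin/streptomycin and 10 mM HEPES (pH 7.4). Drug given at nine serial dilutions, triplicate, for 48 h (four doubling times), then tetrazolium microculture assay. IC50 is the concentration giving 50% lower optical density than untreated controls.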
Structure (SMILES),IC50 [1],IC50 (L1210)
COc1cc2c(c3c1c(=O)c1c4ccc(Br)cc4ccc1n3C)[C@H]1OC(=O)O[C@H]1C(C)(C)O2 (racemic),0.015 µM,0.08 µM
COc1cc2c(c3c1c(=O)c1cc4ccccc4cc1n3C)[C@@H](OC(C)=O)[C@@H](OC(C)=O)C(C)(C)O2 (racemic),0.095 µM,
COc1cc2c(c3c1c(=O)c1c4ccc(Br)cc4ccc1n3C)C=CC(C)(C)O2,1.3 µM,0.49 µM
COc1cc2c(c3c1c(=O)c1cc4cc(Br)ccc4cc1n3C)[C@@H](OC(C)=O)[C@@H](OC(C)=O)C(C)(C)O2 (racemic),0.115 µM,0.6 µM
COc1cc2c(c3c1c(=O)c1c4ccc(Br)cc4ccc1n3C)[C@@H](O)[C@@H](O)C(C)(C)O2 (racemic),5.5 µM,7.6 µM
COc1cc2c(c3c1c(=O)c1c4ccc(Br)cc4ccc1n3C)[C@@H](OC(C)=O)[C@@H](OC(C)=O)C(C)(C)O2 (racemic),0.04 µM,0.4 µM
COc1cc2c(c3c1c(=O)c1c4ccccc4ccc1n3C)[C@@H](OC(C)=O)[C@@H](OC(C)=O)C(C)(C)O2 (racemic),0.14 µM,0.73 µM
Cn1c2cc3ccc(Br)cc3cc2c(=O)c2c(O)cc3c(c21)C=CC(C)(C)O3,14.3 µM,0.645 µM
C#CC(C)(C)Oc1cc(O)c2c(=O)c3c4ccc(Br)cc4ccc3n3c2c1C(C)(C)C3=C,37.1 µM,51.1 µM
COc1cc2c(c3c1c(=O)c1cc4cc(Br)ccc4cc1n3C)C=CC(C)(C)O2,9.9 µM,2.2 µM
COc1cc2c(c3c1c(=O)c1c4ccccc4ccc1n3C)[C@H]1OC(=O)O[C@H]1C(C)(C)O2 (racemic),0.015 µM,0.059 µM
COc1cc2c(c3c1c(=O)c1cc4ccccc4cc1n3C)[C@H]1OC(=O)O[C@H]1C(C)(C)O2 (racemic),,0.016 µM
COc1cc2c(c3c1c(=O)c1c4ccccc4ccc1n3C)C=CC(C)(C)O2 [BENZO[A]ACRONYCINE],8.6 µM,
COc1cc2c(c3c1c(=O)c1cc4ccccc4cc1n3C)C=CC(C)(C)O2 [BENZO[B]ACRONYCINE],3.4 µM,
CC1(C)C=Cc2c(cc(O)c3c(=O)c4c(ccc5cc(Br)ccc54)[nH]c23)O1,1.7 µM,3.4 µM
COc1cc2c(c3c1c(=O)c1cc4cc(Br)ccc4cc1n3C)[C@H]1OC(=O)O[C@H]1C(C)(C)O2 (racemic),0.011 µM,0.034 µM
C=C1n2c3ccc4cc(Br)ccc4c3c(=O)c3c(O)cc(O)c(c32)C1(C)C,2.5 µM,7.3 µM
COc1cc2c(c3c1c(=O)c1cc4cc(Br)ccc4cc1n3C)[C@@H](O)[C@@H](O)C(C)(C)O2 (racemic),36.3 µM,0.225 µM
